OX1R antag-1 – blocks the human orexin 1 receptor; AID 485270; inhibition, % at 6.6 µM; O43613; 330,000 tested, 1.8% active; OX1R-expressing cells, FRET antagonist read-out; in the data active = inhibition mostly above about 38%, no sharp cut-off; inactive = mostly below about 40%
TAAR1 agonist – human TAAR1 agonism; Q96RJ0; CHO RD-HGA16 TAAR1, Fluo-8 calcium fluorescence; vehicle wells 0%, saturating PEA agonist 100%; activation, % at 3 µM; 360,000 tested, 0.99% active; AID 624467;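 active = activation above the mean activation of all test compounds in the run plus 3 SD, cut at about 38% in these data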
Target sequence (Q96RJ0 whole entry, looked up): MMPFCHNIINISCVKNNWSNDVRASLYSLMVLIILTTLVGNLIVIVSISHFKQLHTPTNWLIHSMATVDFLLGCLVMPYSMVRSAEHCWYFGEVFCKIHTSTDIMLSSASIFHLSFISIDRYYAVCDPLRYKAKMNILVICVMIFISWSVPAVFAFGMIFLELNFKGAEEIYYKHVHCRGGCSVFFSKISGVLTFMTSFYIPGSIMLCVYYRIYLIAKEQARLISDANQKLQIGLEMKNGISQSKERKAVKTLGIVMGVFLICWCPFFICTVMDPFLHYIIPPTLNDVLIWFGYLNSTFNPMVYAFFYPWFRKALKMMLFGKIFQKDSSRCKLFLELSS
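System: CHO-derived RD-HGA16 cells with stable Gα16 and human TAAR1 / Times: 17-24 h plating, Fluo-8 75 min 37 °C, 30 min RT / Technique: calcium-sensitive Fluo-8 signal, excitation 470-495, emission 515-575 nm / Measure: % activation relative to PEA EC100 response / Benchmarks: DMSO and PEA EC100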
CHO parental Ca – signal in parental CHO cells, OX1R antagonist counter-screen; parental CHO-K1, ATP-induced calcium, Fluo-8 fluorescence; 330,000 tested, 0.63% active; AID 463079; inhibition, % at 5.6 µM;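 active = inhibition above that plate's mean sample inhibition plus 3 SD, cut at about 26% in these data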
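Test system: untransfected parental CHO cell line; also added: ATP stimulus; dosing: 5.6 µM, single dose; signal: calcium-sensitive Fluo-8 fluorescence; measure: percent inhibition of ATP-evoked calcium rise, normalized to controls; benchmarks: low control ATP plus DMSO, high control DMSO only; replication: one well per compound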
OX1R antag-2 – antagonists of human orexin 1 receptor. O43613. 330,000 tested, 0.43% active. CHO/OX1R cells, Fluo-8 calcium fluorescence, orexin A. AID 434989. inhibition, % at 5 µM;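 active = inhibition above its plate's threshold, mean inhibition of all tested compounds on the plate plus 3 SD, cut at about 37% in these data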
GPR7 antag – blocks human GPR7 receptor signaling | P48145 | GPR7-expressing cells, fluorescence antagonist assay | inhibition, % at 4.4 µM | 290,000 tested, 1.1% active | AID 1861; in the data active = inhibition above about 16%, passing the limit was not always enough;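 also: cells stimulated with the agonist NPW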
Target sequence (P48145 whole entry, looked up): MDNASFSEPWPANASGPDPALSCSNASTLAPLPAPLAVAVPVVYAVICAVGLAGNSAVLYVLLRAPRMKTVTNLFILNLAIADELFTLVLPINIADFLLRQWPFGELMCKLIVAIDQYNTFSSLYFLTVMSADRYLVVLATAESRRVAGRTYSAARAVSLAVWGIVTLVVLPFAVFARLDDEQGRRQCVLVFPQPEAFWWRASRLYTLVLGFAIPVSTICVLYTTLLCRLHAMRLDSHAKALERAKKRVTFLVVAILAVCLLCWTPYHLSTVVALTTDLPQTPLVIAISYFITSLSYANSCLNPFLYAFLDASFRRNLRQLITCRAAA
TAAR1 antagonist – antagonists of human TAAR1; inhibition, % at 3 µM; CHO RD-HGA16 TAAR1, Fluo-8 calcium fluorescence, antagonist; Q96RJ0; 360,000 tested, 1.5% active;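 active = inhibition above a per-plate cutoff, the mean inhibition of test compounds on that plate plus 3 SD, cut at about 49% in these data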
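Material: RD-HGA16 CHO cells with stable hTAAR1 and Gα16; Dosing: single nominal final test compound concentration of 3 µM; Schedule: seeding 17-24 h prior, 75-min 37 °C, 30-min RT dye loading; Detection: kinetic Fluo-8 calcium fluorescence measurement; Measure: % inhibition from peak post-agonist over basal fluorescence ratio; Benchmarks: vehicle and agonist controls.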
Of the large screens only hits and unclear results are named; the others gave an inactive call. Only some compounds are listed: those with a hit (about 4.6% of all), similar ones and a draw of the others.

CC(=O)N(C)c1ccc(NC(=O)Nc2ccc(Cl)cc2)cc1	TAAR1 agonist 44, TAAR1 antagonist 102 (no result: GPR7 antag)
CSc1nnc2c(n1)[nH]c1c(C)cccc12	none
COc1cc(/C=C2\SC(=S)N(Nc3ccccc3)C2=O)ccc1O	TAAR1 agonist 54.4, CHO parental Ca 42.4, TAAR1 antagonist 56.6
CC(=O)Nc1ccc(NC(=O)CC2SC(=O)N(CC(=O)c3ccccc3)C2=O)cc1 (stereo unspecified)	none
CCCc1c(-c2ccccc2F)ncn1CCc1ccccc1OC	none (no result: OX1R antag-1, CHO parental Ca, OX1R antag-2, GPR7 antag)
Cc1ccc(S(=O)(=O)N(C)C[C@@H]2Oc3ccc(NC(=O)Cn4cnnn4)cc3C(=O)N([C@@H](C)CO)C[C@H]2C)cc1	none (no result: GPR7 antag)
Cc1cc(C(=O)OCC(=O)Nc2ccccc2)c(C)o1	none
Fc1ccccc1NC(=S)NCCc1ccccc1	TAAR1 agonist 56
CCc1cc2c(-c3ccccc3)cc(=O)oc2cc1OC(C)C(=O)NCC1CCC(C(=O)O)CC1 (stereo unspecified)	none
CCOC(=O)Cn1c(COc2ccccc2OC)[n+](C)c2ccccc21	none (no result: GPR7 antag)
COC(=O)c1ccc(N2CCN(S(=O)(=O)c3ccc4ccccc4c3)CC2)c([N+](=O)[O-])c1	CHO parental Ca 37.6
CCN(CC)S(=O)(=O)c1cc([N+](=O)[O-])ccc1NNC(=O)Nc1ccc(Cl)c(Cl)c1	CHO parental Ca 38
Cc1cnc(-c2nc3ccccc3n2C(C(=O)Nc2c(C)cccc2C)C2CC2)cn1 (stereo unspecified)	none (no result: OX1R antag-1, CHO parental Ca, OX1R antag-2, GPR7 antag)
O=C(Nc1cc2c3c(c1)CC(=O)N3CCC2)c1cccc(F)c1	none (no result: GPR7 antag)
CN(C)CCOC(C1CCCCC1)C1CCCCC1	GPR7 antag 34.1
CC(=NNC(=S)Nc1ccccc1)c1ccccn1	none (no result: OX1R antag-1, CHO parental Ca, OX1R antag-2, GPR7 antag)
O=C(NCCc1ccccc1)c1ccc(-n2cnnn2)cc1	GPR7 antag 18
COc1ccc(/C=C/C(=O)Oc2cccc(/C=N/NC(=O)c3cccc(F)c3)c2)cc1	GPR7 antag 18.5
CS(=O)(=O)c1ccc(Cl)c(NC(=O)CSc2nnc(-c3cccs3)n2N)c1	none (no result: GPR7 antag)
CCC(CC)c1nnc(NC(=O)c2c(-c3ccccc3)noc2C)s1	none
O=C(CCNS(=O)(=O)/C=C/c1ccccc1)NCCc1c[nH]c2ccccc12	none
O=C(CC(NC(=O)OCc1ccccc1)C(=O)OCc1ccccc1)OCc1ccccc1 (stereo unspecified)	TAAR1 antagonist 59 (no result: OX1R antag-1, CHO parental Ca, OX1R antag-2, GPR7 antag)
O=C(Cc1ccccc1)NCC(=O)N1CCc2ccccc2C1	none
O=C(COc1ccccc1/C=C1\SC(=O)NC1=O)Nc1ccccc1	OX1R antag-1 59.3
C[C@H](CO)N1C[C@H](C)[C@@H](CN(C)Cc2ccc(-c3ccccc3)cc2)Oc2c(NS(=O)(=O)c3cn(C)cn3)cccc2C1=O	none (no result: GPR7 antag)
CC(=O)c1ccc(NC(=O)c2cccc(NC(=O)c3ccccc3)c2)cc1	TAAR1 antagonist 50.2
Cc1ccc(NC(=O)c2cc3c(s2)CCCC3)cc1S(=O)(=O)Nc1ccccc1Cl	OX1R antag-1 70
O=C(Nc1ccccc1)c1snc2c(=O)[nH]cnc12	OX1R antag-1 74.4
COc1ccc(CN2CCCCC2C)cc1C (stereo unspecified)	none
COc1ccc(OC)c(NC(=O)c2cccc(NC(=O)c3ccccc3)c2)c1	OX1R antag-1 54.2
CCOc1cc(/C=C2\SC(=S)N(NS(=O)(=O)c3ccccc3)C2=O)ccc1O	none
O=C(O)c1cccc(-c2ccc(/C=N/Nc3ccc([N+](=O)[O-])cc3)o2)c1	TAAR1 agonist 44, CHO parental Ca 33, OX1R antag-2 54, TAAR1 antagonist 57
CCOc1ccc(NC(=O)COc2ccc(C(=O)NCc3cccnc3)cc2OC)cc1	none (no result: GPR7 antag)
CC(=O)C1=C(C)N(Cc2ccc(F)cc2)C(=S)NC1c1cccc(Br)c1 (stereo unspecified)	none (no result: OX1R antag-1, CHO parental Ca, OX1R antag-2, GPR7 antag)
CC(C)(C)n1nnnc1C(c1cccs1)N(Cc1ccc(Cl)cc1)CC1CCCO1 (stereo unspecified)	CHO parental Ca 38
CCCCNC(=O)C1CCC(CNS(=O)(=O)c2cccc3nsnc23)CC1 (stereo unspecified)	none
COc1ccccc1N(CC(=O)NCCSCc1ccccc1)S(=O)(=O)c1ccc(C)cc1	none
O=C1N/C(=C/c2ccsc2)C(=O)N1c1ccccc1	TAAR1 agonist 43.7
Cc1ccc2c(c1)N(C(=O)CCC(=O)N1CCN(c3cccc(C)c3C)CC1)CCO2	OX1R antag-1 39.7
O=C(COc1cc(F)ccc1[N+](=O)[O-])Nc1cc(S(=O)(=O)N2CCCC2)ccc1Cl	none (no result: OX1R antag-1, CHO parental Ca, OX1R antag-2, GPR7 antag)
CCC1CCCCN1S(=O)(=O)c1ccc(NC(=O)c2ccncc2)cc1 (stereo unspecified)	CHO parental Ca 42
O=S1(=O)c2cccc3cccc(c23)N1Cc1nnc(-c2ccccc2Br)o1	CHO parental Ca 32
O=C1c2ccccc2S(=O)(=O)N1Cc1nnc(-c2ccccc2Br)o1	none (no result: OX1R antag-1, CHO parental Ca, OX1R antag-2)
CCSc1nnc2c(n1)[nH]c1c(C)cccc12	OX1R antag-1 40
Cc1ccc(N(CC(O)CON=C2c3ccccc3-c3ccccc32)S(C)(=O)=O)cc1 (stereo unspecified)	OX1R antag-1 54
Cc1[nH]c2ccccc2c1/C=N/NC(=O)c1cc(-c2ccccc2)n[nH]1	OX1R antag-1 70.0, TAAR1 antagonist 60.9
CC(Oc1ccccc1)C(=O)OCC(=O)N1CC(=O)Nc2ccccc21 (stereo unspecified)	none
Cc1ccc(S(=O)(=O)NNC(=S)NC(=O)c2ccc([N+](=O)[O-])cc2)cc1	OX1R antag-1 70
Cc1ccc(S(=O)(=O)N(C)c2ccc(C(=O)NCCc3ccccc3)cc2)cc1	none
Cc1nc(C)c(-c2ccn(S(=O)(=O)c3ccc(Cl)cc3)n2)o1	GPR7 antag 19
Nc1nc(Nc2ccccc2)nc(NCc2ccco2)c1[N+](=O)[O-]	none
CCCC(=O)Nc1ccc(-c2csc(N/N=C\c3ccncc3)n2)cc1	TAAR1 antagonist 60
CS(=O)(=O)c1ccc(-c2cc(NC=O)c3ncc(-c4ccc(F)cc4)n3c2)cc1	none (no result: OX1R antag-1, CHO parental Ca, OX1R antag-2, GPR7 antag)
O=C(CN1CCCCC1)Nc1nc(-c2ccc(F)c(F)c2)cs1	TAAR1 antagonist 49.2
COCCCNCCCCOc1ccc(Br)cc1C	TAAR1 agonist 41.4
Clc1ccc(C(Cn2ccnc2)OCc2c(Cl)cccc2Cl)c(Cl)c1 (stereo unspecified)	CHO parental Ca 60.2, TAAR1 antagonist 51.0 (no result: GPR7 antag)
O=C(c1cccnc1)N1CCN(Cc2cccc(Br)c2)CC1	none

High-throughput results: PubChem, The Scripps Research Institute Molecular Screening Center
